Screens from PubChem.
Granule exo inh: lytic granule exocytosis inhibition; actives 0.66% (n = 360,000); TALL-104 LAMP-1 surface exposure, flow cytometry; cells stimulated with thapsigargin and PMA; inhibition, % at 10 µM; AID 651702;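 active means inhibition above about 55%, limit read from the data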
PGE2 EP2 inh: EP2 receptor (human) inhibition; C6 glioma cells expressing human EP2, cAMP TR-FRET; cells stimulated with saturating PGE2; inhibition, % at 25 µM; actives 0.52% (n = 260,000); AID 1422;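 active means percent inhibition above 40 after rounding to a whole number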;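 further: rat C6 glioma host cells with rolipram phosphodiesterase inhibitor present; the protocol text gives 20 µM as final concentration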
MC4R antag cAMP: blocks human MC4R cAMP signaling; P32245; MC4R-expressing cells, MTII-stimulated cAMP, LANCE TR-FRET; inhibition, % at 6.5 µM; actives 0.48% (n = 360,000); AID 540295;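 active means inhibition above its plate's cutoff, the mean of tested wells on that plate plus 3 SD, cut at about 29% in these data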
Target sequence (P32245 whole entry, looked up): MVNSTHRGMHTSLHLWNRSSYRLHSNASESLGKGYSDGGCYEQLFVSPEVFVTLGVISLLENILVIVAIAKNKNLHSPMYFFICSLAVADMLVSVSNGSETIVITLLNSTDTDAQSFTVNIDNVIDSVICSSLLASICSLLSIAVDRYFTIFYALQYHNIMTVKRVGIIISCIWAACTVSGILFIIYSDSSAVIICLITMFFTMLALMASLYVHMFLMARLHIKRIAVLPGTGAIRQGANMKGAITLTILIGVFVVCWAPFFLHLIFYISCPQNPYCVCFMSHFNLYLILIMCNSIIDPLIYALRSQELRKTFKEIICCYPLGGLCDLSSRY
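Test system: U2OS cells stably expressing human melanocortin 4 receptor (MC4R); also added: Melanotan II challenge; compound: 6.5 µM single dose; timing: 30-min compound preincubation, 1-h Melanotan II challenge, 1-h detection, room temperature; signal: Eu-cAMP/anti-cAMP TR-FRET, emission 671 nm; repeats: one well per compound, no replicates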
MC4R barr agon: agonists of human melanocortin 4 receptor (MC4R) beta-arrestin. P32245. U2OS MC4R beta-arrestin complementation, luminescence; percent of melanotan II response, DMSO zero. activation, % at 8.9 µM. actives 0.98% (n = 360,000). AID 540308;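 active means activation above a per-plate cutoff, the mean activation of sample wells on that plate plus 3 SD, cut at about 8% in these data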
EP2 mod: EP2 receptor (human) modulation; AID 940; induction, % at 25 µM; P43116; EP2-expressing cells, cAMP HTRF FRET, PGE2 co-stimulation; actives 0.83% (n = 260,000);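 active means compounds whose cAMP rise, as percent of the full-agonist control response, exceeds 60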;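 further: rat C6 glioma line stably carrying human EP2 under a CMV promoter; the protocol text gives 20 µM as final concentration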
T cell modulator: modulates CD8 T cell binding to vesicles; 2C CD8+ T cell-vesicle binding, flow cytometry; stronger effect = lower value; response (vesicle binding), % at 7 µM; actives 0.068% (n = 330,000); AID 2052;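 active means response, share of CD8 T cells binding vesicles, and their 90th percentile fluorescence all below set limits, cut at about 80% in these data, passing the limit was not always enough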;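 further: values below 100% mean blocked vesicle binding to the CD8+ T cells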
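Test system: purified 2C TCR transgenic mouse naive CD8+ T cells. Probe or stimulus: QL9-peptide-loaded Drosophila micro-vesicles bearing Ld, ICAM-1 and B7-1. Incubation: binding step 1.5 h, 37 °C, antibody labelling 20 min, ice. Measured by: flow cytometry of vesicle-bound cells.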
EP2 cAMP induct: human EP2 receptor cAMP induction, negative in counter-screens; C6 glioma EP2 cells, cAMP HTRF induction; plus low (about EC15) PGE2 agonist; calls only at 20 µM (by protocol); shares compounds with EP2 mod; actives 47% (n = 1,300);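 active means cAMP induction above 50% in the main assay while under 30% in all four parallel counter assays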;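 further: rat C6 glioma cells stably expressing human EP2 receptor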
Each line names hits and unclear results; the compound was inactive in the other large screens (follow-up assays come after a bar, where shown). Shown are actives, neighbours in structure and some others; about 2.6% of the full set was active somewhere.

COC(=O)c1c(NC(NC(=O)C(C)C)C(Cl)(Cl)Cl)sc2c1CCCC2 (configuration not stated)	none | EP2 cAMP induct inactive
CS(=O)(=O)N(Cc1ccccc1)c1ccccc1C(=O)Nc1ccccc1C(=O)NCc1ccco1	EP2 mod 88 | EP2 cAMP induct active
O=C(O)c1cccc(NN=C2c3ccccc3-c3ccccc32)c1	EP2 mod 75.3 (no result: T cell modulator) | EP2 cAMP induct inactive
COc1ccc(N=Cc2cc(Cc3ccccc3Cl)cc([N+](=O)[O-])c2O)cc1OC	EP2 mod 72 | EP2 cAMP induct active
Cc1ccc(C(=O)c2cnc3ccccc3c2-c2ccccc2)cc1	EP2 mod 92 | EP2 cAMP induct active
COCCN(CCOC)Cc1c(C)[nH]c2ccc(Cl)cc2c1=O	none (no result: Granule exo inh, MC4R antag cAMP, MC4R barr agon, T cell modulator)
Cc1ccc(NC(=O)CNC(=O)c2cccc(Cl)c2)nc1	none (no result: PGE2 EP2 inh, EP2 mod)
c1ccc(-c2nnc3sc(-c4ccncc4)nn23)cc1	none
CC1(C(=O)NS(=O)(=O)c2ccc(Cl)s2)CCN1C(=O)Cc1cc(F)ccc1F (configuration not stated)	none (no result: PGE2 EP2 inh, EP2 mod, T cell modulator)
CC(=O)O[C@@H]1c2c(ccc3ccc(=O)oc23)OC(C)(C)[C@@H]1OC(=O)CC(C)C	EP2 mod 64 (no result: Granule exo inh, MC4R antag cAMP, MC4R barr agon, T cell modulator) | EP2 cAMP induct active
COc1cc(/C=N/N(c2ccccc2)c2ccccc2)ccc1O	none (no result: PGE2 EP2 inh, EP2 mod)
Cc1ccc(C(=O)N2CCN(c3cccc(C)c3C)CC2)o1	none (no result: PGE2 EP2 inh, EP2 mod)
CCOC(=O)C1CCCN(C(=O)c2ccc(C)cc2O)C1 (configuration not stated)	EP2 mod 66 | EP2 cAMP induct inactive
COC(=O)c1c(NC(C)=O)sc2c1CCCC2	none
CN(/N=C\c1ccc(O)c(O)c1)c1nc(-c2ccccc2)cc(-c2ccccc2)n1	EP2 mod 67 | EP2 cAMP induct inactive
Cc1cc(C)n(-c2cc(-c3ccccc3)nc(C)n2)n1	EP2 mod 69 | EP2 cAMP induct inactive
CCOC(=O)c1c(NC(=O)c2ccn(CC)n2)sc2c1CCCC2	none | EP2 cAMP induct inactive
OCCNCc1cc(Br)ccc1OCc1ccc(F)cc1	none
Cc1cc(SCCC(=O)O)nc2c(C)cccc12	EP2 mod 82.1 | EP2 cAMP induct inactive
Brc1ccc(-c2ccc(/C=N/Nc3nc(N4CCOCC4)nc(N4CCOCC4)n3)o2)cc1	EP2 mod 67 | EP2 cAMP induct active
Cc1ccc(-n2c(Cc3cccc4ccccc34)n[nH]c2=S)c(C)c1	EP2 mod 61 | EP2 cAMP induct active
CCOC(=O)C1CCN(c2c(-c3ccccc3)c3cc(Cl)ccc3[nH]c2=O)CC1	EP2 mod 80 | EP2 cAMP induct inactive
CN(C(=O)c1cc(S(=O)(=O)N2CCc3ccccc32)cn1C)C1CCCCC1	none (no result: PGE2 EP2 inh, EP2 mod)
C[C@@H]1[C@@H](Sc2ccccc2)CC(=O)O[C@@H]1c1ccc(-c2ccccc2)cc1	none (no result: EP2 mod)
CC(=O)Oc1c2c(c3c(c1CC=C(C)C)O[C@]14C(=C[C@@H]5CC1C(C)(C)OC4(C/C=C(\C)C(=O)O)C5=O)C3=O)OC(C)(CCC=C(C)C)C=C2 (some centres not stated)	none (no result: Granule exo inh, MC4R antag cAMP, MC4R barr agon, T cell modulator) | EP2 cAMP induct inactive
Nc1c(C(=O)NCc2ccco2)c2nc3ccccc3nc2n1CCc1ccccc1	EP2 mod 68 (no result: T cell modulator) | EP2 cAMP induct inactive
CCOC(=O)c1c(NC(=O)CN2CCCCC2)sc(C)c1C	EP2 mod 67.0 | EP2 cAMP induct active
Cc1cc(N2CCCCC2)n2nc(C)c(-c3ccccc3)c2n1	none
COCCn1c(N2CCC(Cc3ccccc3)CC2)nc2c1c(=O)[nH]c(=O)n2C	none (no result: Granule exo inh, MC4R antag cAMP, MC4R barr agon, T cell modulator)
COc1ccc(N2CCN(C(c3cccs3)C(C)NC(=O)c3ccco3)CC2)cc1 (configuration not stated)	none
COC(=O)C1=C(COc2ccc(C=O)cc2OC)NC(=O)NC1c1cc(C)ccc1C (configuration not stated)	none
Cc1noc(NS(=O)(=O)c2ccc(NC(=O)CSc3nnc(-c4ccccc4)n3C3CCCCC3)cc2)c1C	none
COc1ccc(C(=O)c2cnc3ccccc3c2-c2ccccc2)cc1	EP2 mod 92.5 | EP2 cAMP induct active
O=C1CC(O)(c2ccccc2)C(c2ccccc2)=C1c1ccccc1 (configuration not stated)	EP2 mod 76 | EP2 cAMP induct active
CCOc1cc(-c2noc(-c3ccncc3)n2)cc(Br)c1OC	none | EP2 cAMP induct active
O=C(NCCc1c[nH]c2ccccc12)C(=O)NCC(c1ccco1)N1CCN(c2ccccc2F)CC1 (configuration not stated)	none
CCCCOC(=O)CSc1nc(N)c(C#N)c(-c2ccc(OCC)cc2)c1C#N	EP2 mod 74 | EP2 cAMP induct inactive
COc1ccc(N2CC(C(=O)Nc3nc4ccccc4s3)CC2=O)cc1 (configuration not stated)	none
